In ChEMBL document CHEMBL5058577, “EUbOPEN Chemogenomics Library 2 (Multiplex)” (2022):

System: U2OS
Test: Multiplex assay against U2OS
Assay type: toxicity, cell-based
Conditions: human
Procedure, shortened: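 With compound added, live cells were imaged on a CQ1 microscope at 37°C and 5% CO2; staining with Hoechst33342, BioTracker Green Microtubule Cytoskeleton Dye, MitoTracker Red and Annexin V Alexa Fluor 680 had been done at seeding. The CellPathfinder machine-learning gating scheme split cells into Hoechst high-intensity objects or normal cells, normal cells into healthy, pyknosed or fragmented nuclei, and pyknosed cells into mitotic or apoptotic. The tubulin, mitochondrial-mass and membrane-permeability phenotypes are per cents of healthy-nucleus cells.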

[1] = 12 h, 1 µM, compound concentration 1 uM, replicate 1
[2] = 12 h, 1 µM, compound concentration 1 uM, replicate 2
[3] = 12 h, 10 µM, compound concentration 10 uM, replicate 1
[4] = 12 h, 10 µM, compound concentration 10 uM, replicate 2
[5] = 24 h, 1 µM, compound concentration 1 uM, replicate 1
[6] = 24 h, 1 µM, compound concentration 1 uM, replicate 2
[7] = 24 h, 10 µM, compound concentration 10 uM, replicate 1
[8] = 24 h, 10 µM, compound concentration 10 uM, replicate 2
[9] = 48 h, 1 µM, compound concentration 1 uM, replicate 1
[10] = 48 h, 1 µM, compound concentration 1 uM, replicate 2
[11] = 48 h, 10 µM, compound concentration 10 uM, replicate 1
[12] = 48 h, 10 µM, compound concentration 10 uM, replicate 2

Cc1ccc(/C(=C\CN2CCCC2)c2ccccn2)cc1 [TRIPROLIDINE]
Population Apoptotic (%) [1]: 85% | Population Fragmented Nuclei (%) [1]: 29% | Population Healthy Nuclei (%) [1]: 61% | Population Hoechst High Intensity Objects (%) [1]: 2% | Population Membrane Permeable-Phenotype (%) [1]: 4% | Population Mitochondria Different-Phenotype (%) [1]: 2% | Population Mitotic Cells (%) [1]: 15% | Population Normal (%) [1]: 97% | Population Pyknosed Nuclei (%) [1]: 8% | Population Tubulin-Different-Phenotype (%) [1]: 1% | Total Cell Count [1]: 244 | Population Fragmented Nuclei (%) [2]: 18% | Population Healthy Nuclei (%) [2]: 70% | Population Hoechst High Intensity Objects (%) [2]: 3% | Population Membrane Permeable-Phenotype (%) [2]: 6% | Population Mitochondria Different-Phenotype (%) [2]: 1% | Population Mitotic Cells (%) [2]: 14% | Population Normal (%) [2]: 96% | Population Pyknosed Nuclei (%) [2]: 11% | Population Tubulin-Different-Phenotype (%) [2]: 5% | Total Cell Count [2]: 126 | Population Apoptotic (%) [3]: 87% | Population Fragmented Nuclei (%) [3]: 25% | Population Healthy Nuclei (%) [3]: 64% | Population Hoechst High Intensity Objects (%) [3]: 3% | Population Membrane Permeable-Phenotype (%) [3]: 29% | Population Mitochondria Different-Phenotype (%) [3]: 23% | Population Mitotic Cells (%) [3]: 12% | Population Normal (%) [3]: 96% | Population Pyknosed Nuclei (%) [3]: 9% | Population Tubulin-Different-Phenotype (%) [3]: 24% | Total Cell Count [3]: 264 | Population Apoptotic (%) [4]: 75% | Population Fragmented Nuclei (%) [4]: 15% | Population Healthy Nuclei (%) [4]: 77% | Population Hoechst High Intensity Objects (%) [4]: 0% | Population Membrane Permeable-Phenotype (%) [4]: 14% | Population Mitochondria Different-Phenotype (%) [4]: 18% | Population Mitotic Cells (%) [4]: 25% | Population Normal (%) [4]: 99% | Population Pyknosed Nuclei (%) [4]: 7% | Population Tubulin-Different-Phenotype (%) [4]: 15% | Total Cell Count [4]: 114 | Population Apoptotic (%) [5]: 89% | Population Fragmented Nuclei (%) [5]: 23% | Population Healthy Nuclei (%) [5]: 66% | Population Hoechst High Intensity Objects (%) [5]: 1% | Population Membrane Permeable-Phenotype (%) [5]: 4% | Population Mitochondria Different-Phenotype (%) [5]: 3% | Population Mitotic Cells (%) [5]: 10% | Population Normal (%) [5]: 98% | Population Pyknosed Nuclei (%) [5]: 9% | Population Tubulin-Different-Phenotype (%) [5]: 2% | Total Cell Count [5]: 297 | Population Apoptotic (%) [6]: 81% | Population Fragmented Nuclei (%) [6]: 20% | Population Healthy Nuclei (%) [6]: 68% | Population Hoechst High Intensity Objects (%) [6]: 4% | Population Membrane Permeable-Phenotype (%) [6]: 9% | Population Mitochondria Different-Phenotype (%) [6]: 6% | Population Mitotic Cells (%) [6]: 18% | Population Normal (%) [6]: 96% | Population Pyknosed Nuclei (%) [6]: 11% | Population Tubulin-Different-Phenotype (%) [6]: 5% | Total Cell Count [6]: 150 | Population Apoptotic (%) [7]: 75% | Population Fragmented Nuclei (%) [7]: 27% | Population Healthy Nuclei (%) [7]: 62% | Population Hoechst High Intensity Objects (%) [7]: 2% | Population Membrane Permeable-Phenotype (%) [7]: 12% | Population Mitochondria Different-Phenotype (%) [7]: 15% | Population Mitotic Cells (%) [7]: 24% | Population Normal (%) [7]: 97% | Population Pyknosed Nuclei (%) [7]: 10% | Population Tubulin-Different-Phenotype (%) [7]: 8% | Total Cell Count [7]: 320 | Population Apoptotic (%) [8]: 78% | Population Fragmented Nuclei (%) [8]: 19% | Population Healthy Nuclei (%) [8]: 70% | Population Hoechst High Intensity Objects (%) [8]: 1% | Population Membrane Permeable-Phenotype (%) [8]: 11% | Population Mitochondria Different-Phenotype (%) [8]: 13% | Population Mitotic Cells (%) [8]: 21% | Population Normal (%) [8]: 98% | Population Pyknosed Nuclei (%) [8]: 9% | Population Tubulin-Different-Phenotype (%) [8]: 6% | Total Cell Count [8]: 149 | Population Apoptotic (%) [9]: 86% | Population Fragmented Nuclei (%) [9]: 17% | Population Healthy Nuclei (%) [9]: 73% | Population Hoechst High Intensity Objects (%) [9]: 2% | Population Membrane Permeable-Phenotype (%) [9]: 3% | Population Mitochondria Different-Phenotype (%) [9]: 3% | Population Mitotic Cells (%) [9]: 13% | Population Normal (%) [9]: 97% | Population Pyknosed Nuclei (%) [9]: 9% | Population Tubulin-Different-Phenotype (%) [9]: 3% | Total Cell Count [9]: 398 | Population Apoptotic (%) [10]: 76% | Population Healthy Nuclei (%) [10]: 75% | Population Hoechst High Intensity Objects (%) [10]: 3% | Population Membrane Permeable-Phenotype (%) [10]: 5% | Population Mitotic Cells (%) [10]: 23% | Population Normal (%) [10]: 96% | Population Pyknosed Nuclei (%) [10]: 6% | Population Tubulin-Different-Phenotype (%) [10]: 4% | Total Cell Count [10]: 209 | Population Apoptotic (%) [11]: 86% | Population Fragmented Nuclei (%) [11]: 24% | Population Healthy Nuclei (%) [11]: 65% | Population Hoechst High Intensity Objects (%) [11]: 2% | Population Membrane Permeable-Phenotype (%) [11]: 11% | Population Mitochondria Different-Phenotype (%) [11]: 8% | Population Mitotic Cells (%) [11]: 13% | Population Normal (%) [11]: 97% | Population Pyknosed Nuclei (%) [11]: 9% | Population Tubulin-Different-Phenotype (%) [11]: 7% | Total Cell Count [11]: 453 | Population Apoptotic (%) [12]: 89% | Population Fragmented Nuclei (%) [12]: 15% | Population Healthy Nuclei (%) [12]: 74% | Population Hoechst High Intensity Objects (%) [12]: 4% | Population Membrane Permeable-Phenotype (%) [12]: 9% | Population Mitotic Cells (%) [12]: 10% | Population Normal (%) [12]: 95% | Population Tubulin-Different-Phenotype (%) [12]: 6% | Total Cell Count [12]: 203

CCCC(CCC)C(=O)O [VALPROIC ACID]
Population Apoptotic (%) [1]: 72% | Population Fragmented Nuclei (%) [1]: 28% | Population Healthy Nuclei (%) [1]: 63% | Population Hoechst High Intensity Objects (%) [1]: 6% | Population Membrane Permeable-Phenotype (%) [1]: 9% | Population Mitochondria Different-Phenotype (%) [1]: 7% | Population Mitotic Cells (%) [1]: 27% | Population Normal (%) [1]: 93% | Population Pyknosed Nuclei (%) [1]: 8% | Population Tubulin-Different-Phenotype (%) [1]: 8% | Population Apoptotic (%) [2]: 66% | Population Fragmented Nuclei (%) [2]: 14% | Population Healthy Nuclei (%) [2]: 77% | Population Hoechst High Intensity Objects (%) [2]: 2% | Population Membrane Permeable-Phenotype (%) [2]: 8% | Population Mitochondria Different-Phenotype (%) [2]: 3% | Population Mitotic Cells (%) [2]: 33% | Population Normal (%) [2]: 97% | Population Tubulin-Different-Phenotype (%) [2]: 6% | Population Apoptotic (%) [3]: 77% | Population Fragmented Nuclei (%) [3]: 30% | Population Healthy Nuclei (%) [3]: 66% | Population Hoechst High Intensity Objects (%) [3]: 4% | Population Membrane Permeable-Phenotype (%) [3]: 6% | Population Mitochondria Different-Phenotype (%) [3]: 3% | Population Mitotic Cells (%) [3]: 22% | Population Normal (%) [3]: 95% | Population Pyknosed Nuclei (%) [3]: 3% | Population Tubulin-Different-Phenotype (%) [3]: 4% | Population Apoptotic (%) [4]: 85% | Population Fragmented Nuclei (%) [4]: 21% | Population Healthy Nuclei (%) [4]: 70% | Population Hoechst High Intensity Objects (%) [4]: 0% | Population Membrane Permeable-Phenotype (%) [4]: 4% | Population Mitochondria Different-Phenotype (%) [4]: 4% | Population Mitotic Cells (%) [4]: 14% | Population Normal (%) [4]: 100% | Population Pyknosed Nuclei (%) [4]: 7% | Population Apoptotic (%) [5]: 84% | Population Fragmented Nuclei (%) [5]: 24% | Population Healthy Nuclei (%) [5]: 66% | Population Hoechst High Intensity Objects (%) [5]: 6% | Population Membrane Permeable-Phenotype (%) [5]: 9% | Population Mitochondria Different-Phenotype (%) [5]: 6% | Population Mitotic Cells (%) [5]: 16% | Population Normal (%) [5]: 93% | Population Pyknosed Nuclei (%) [5]: 8% | Population Tubulin-Different-Phenotype (%) [5]: 9% | Population Apoptotic (%) [6]: 100% | Population Fragmented Nuclei (%) [6]: 17% | Population Healthy Nuclei (%) [6]: 74% | Population Hoechst High Intensity Objects (%) [6]: 3% | Population Mitochondria Different-Phenotype (%) [6]: 2% | Population Mitotic Cells (%) [6]: 0% | Population Normal (%) [6]: 96% | Population Tubulin-Different-Phenotype (%) [6]: 7% | Population Apoptotic (%) [7]: 83% | Population Fragmented Nuclei (%) [7]: 25% | Population Healthy Nuclei (%) [7]: 71% | Population Hoechst High Intensity Objects (%) [7]: 2% | Population Membrane Permeable-Phenotype (%) [7]: 4% | Population Mitochondria Different-Phenotype (%) [7]: 3% | Population Mitotic Cells (%) [7]: 16% | Population Normal (%) [7]: 97% | Population Pyknosed Nuclei (%) [7]: 3% | Population Tubulin-Different-Phenotype (%) [7]: 3% | Population Apoptotic (%) [8]: 100% | Population Fragmented Nuclei (%) [8]: 17% | Population Healthy Nuclei (%) [8]: 78% | Population Hoechst High Intensity Objects (%) [8]: 0% | Population Membrane Permeable-Phenotype (%) [8]: 8% | Population Mitochondria Different-Phenotype (%) [8]: 4% | Population Mitotic Cells (%) [8]: 0% | Population Normal (%) [8]: 100% | Population Pyknosed Nuclei (%) [8]: 4% | Population Tubulin-Different-Phenotype (%) [8]: 5% | Population Apoptotic (%) [9]: 76% | Population Fragmented Nuclei (%) [9]: 20% | Population Healthy Nuclei (%) [9]: 69% | Population Hoechst High Intensity Objects (%) [9]: 3% | Population Membrane Permeable-Phenotype (%) [9]: 7% | Population Mitochondria Different-Phenotype (%) [9]: 5% | Population Mitotic Cells (%) [9]: 23% | Population Normal (%) [9]: 96% | Population Pyknosed Nuclei (%) [9]: 9% | Population Tubulin-Different-Phenotype (%) [9]: 5% | Population Apoptotic (%) [10]: 91% | Population Fragmented Nuclei (%) [10]: 16% | Population Healthy Nuclei (%) [10]: 72% | Population Membrane Permeable-Phenotype (%) [10]: 8% | Population Mitotic Cells (%) [10]: 8% | Population Pyknosed Nuclei (%) [10]: 11% | Population Tubulin-Different-Phenotype (%) [10]: 6% | Population Apoptotic (%) [11]: 91% | Population Fragmented Nuclei (%) [11]: 20% | Population Healthy Nuclei (%) [11]: 71% | Population Hoechst High Intensity Objects (%) [11]: 2% | Population Membrane Permeable-Phenotype (%) [11]: 3% | Population Mitochondria Different-Phenotype (%) [11]: 2% | Population Mitotic Cells (%) [11]: 8% | Population Normal (%) [11]: 97% | Population Pyknosed Nuclei (%) [11]: 7% | Population Tubulin-Different-Phenotype (%) [11]: 1% | Population Apoptotic (%) [12]: 93% | Population Hoechst High Intensity Objects (%) [12]: 1% | Population Membrane Permeable-Phenotype (%) [12]: 9% | Population Mitotic Cells (%) [12]: 6% | Population Normal (%) [12]: 98% | Population Tubulin-Different-Phenotype (%) [12]: 4%
